# Shown are actives, neighbours in structure and some others; about 1.5% of the full set was active somewhere.
# LANA DNA inh: KSHV C-LANA DNA binding inhibition. 340,000 tested, 0.078% active. inhibition, % at 9 µM. MBP-C-LANA/FAM-LBS DNA binding, fluorescence polarization;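 active means highest replicate inhibition at or above 60% at 9 µM, even if other replicates fall short; inactive means all replicates below 60% inhibition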;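 further: 0% = neutral control wells and 100% = 4 µM acridine orange control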
# CAL PDZ FP-1: blocks peptide binding to the human CAL PDZ domain; Q9HD26; purified CAL PDZ, TMR-peptide fluorescence polarization, 1 h; inhibition, % at 24.9 µM; 300,000 tested, 0.92% active;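 active means mean inhibition of at least 30% with at least half of replicates also reaching 30%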;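 further: 0% = DMSO neutral control and 100% = excess unlabeled competitor peptide PRC23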
# Keap1-Nrf2 PPI: disrupts human Keap1 binding to Nrf2 peptide | Q14145 | Keap1 Kelch-Nrf2 peptide fluorescence polarization, 1536-well | inhibition, % at 9.4 µM | 340,000 tested, 0.15% active; in the data active means inhibition above about 12%;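 further: human Keap1 Kelch domain with fluorescein labeled Nrf2 9mer peptide probe; 0% = neutral control wells and 100% = peptide positive control; higher means more block of Keap1 binding to Nrf2 peptide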
# Target sequence (Q14145 whole entry, looked up, the tested form may be a part): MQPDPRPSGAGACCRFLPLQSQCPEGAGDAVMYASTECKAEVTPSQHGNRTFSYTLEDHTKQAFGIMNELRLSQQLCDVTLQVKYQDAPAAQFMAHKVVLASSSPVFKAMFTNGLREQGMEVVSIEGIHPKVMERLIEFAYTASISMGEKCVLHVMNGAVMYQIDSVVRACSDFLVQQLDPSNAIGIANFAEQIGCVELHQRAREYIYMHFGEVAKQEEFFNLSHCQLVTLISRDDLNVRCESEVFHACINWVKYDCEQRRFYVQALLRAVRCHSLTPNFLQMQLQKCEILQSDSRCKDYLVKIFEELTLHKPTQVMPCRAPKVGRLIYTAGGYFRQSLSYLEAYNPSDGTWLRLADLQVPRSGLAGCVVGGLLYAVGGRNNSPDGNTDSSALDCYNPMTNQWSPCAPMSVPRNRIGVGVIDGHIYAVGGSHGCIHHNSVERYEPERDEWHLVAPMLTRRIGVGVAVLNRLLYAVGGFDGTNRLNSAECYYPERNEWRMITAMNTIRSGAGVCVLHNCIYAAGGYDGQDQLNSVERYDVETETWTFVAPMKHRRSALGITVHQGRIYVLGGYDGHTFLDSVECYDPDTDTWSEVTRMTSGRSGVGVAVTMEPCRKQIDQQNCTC
# CaV13 FRET inh: Primary screen for inhibitors of IQ motif and Ca2+-dependent inactivation inhibitor domain binding in CACNA1D, Förster resonance energy transfer in living cells, …; HEK cells, CFP/YFP FRET ICDI-IQ, plate reader, 10 min; percent FRET-ratio fall versus neutral wells; inhibition, % at 12.3 µM; 340,000 tested, 0.098% active;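 active means mean replicate inhibition of at least 30% and at least 1% of replicates passing that level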;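 further: 0% = median of the neutral control wells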
# LANA-H2B inh: blocks KSHV LANA binding to histone H2A/H2B; cell-free LANA-H2A/H2B peptide, fluorescence polarization; inhibition, % (no concentration beside the values); 320,000 tested, 0.6% active; AID 2629; in the data active means inhibition mostly above about 10%, no sharp cut-off; inactive means mostly below about 6.7%
# CAL PDZ FP-2: human CAL PDZ-peptide interaction inhibition; 330,000 tested, 0.02% active; Q9HD26; AID 504414; purified CAL PDZ, TMR-peptide fluorescence polarization, 1 h; inhibition, % at 20 µM;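 active means highest replicate inhibition of at least 40%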;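 further: plate controls were DMSO neutral control wells for no effect and unlabeled competitor peptide control wells for full effect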
#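 Control set: unlabelled peptide and DMSO controls / Material: purified CerCALP PDZ construct / Timing: 1 h incubation at room temperature before polarization reading / Doses: 20 µM, one dose / Detection: fluorescence polarization (mP)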
# * marks the source's active call; other numbers are inactive results; . = no result given; + = active, no number; ! = a repeat was not active.
SMILES,LANA DNA inh,CAL PDZ FP-1,Keap1-Nrf2 PPI,CaV13 FRET inh,LANA-H2B inh,CAL PDZ FP-2
COc1ccccc1CN(C)C(=O)c1cc(-c2cc(OC)c(OC)c(OC)c2)nc2ccccc12,-1,58*,-1,-6,2,-2
CC(C)c1ccc(S(=O)(=O)N2CCN(C(=O)c3cccc(F)c3)CC2)cc1,-1,46*,-2,-5,7,1
COC(=O)C1=C(C)NC(C)=C(C(=O)OC)C1C(=O)OC(C)C(=O)c1ccccc1 (centres undefined),2,50*!,0,-3,-1,0
COC/C=C/C1=CC2=CC(=O)C(C)(OC(=O)c3cnc4ccccc4n3)C(=O)C2=CN1CCN1CCOCC1 (centres undefined),1,-1,3,-10,18*,1
O=[N+]([O-])c1ccccc1S(=O)(=O)Nc1cccnc1,1,-5,2,-4,0,-1
CC(C)CNC(=O)CSc1ccc(S(=O)(=O)N2CCN(C)CC2)cn1,0,39*,-4,-6,2,0
Nc1ccccc1-n1cccc1,-1,31*,-6,-5,1,0
CC(=O)OCC(=O)N1CCN(C(=O)C(=O)c2cccc(C(F)(F)F)c2)CC1,.,.,.,-9,.,.
O=[N+]([O-])c1ccc(Sc2n[nH]c(-c3ccc(Cl)cc3Cl)n2)nc1,-1,43*,0,-5,-4,.
COc1ccc2c(c1OC)C(C1c3c(cc4c(c3OC)OCO4)CCN1C)OC2=O (centres undefined),2,-2,4,.,-2,-2
CN1CC=C2C(C#N)=C(N)C(C#N)(C#N)C(CCc3ccccc3)C2C1 (centres undefined),51,-5,20*,.,2,0
COc1ccc2ccccc2c1CN1CCN(c2ncc(Cc3ccccc3)cn2)CC1,.,.,.,-9,.,.
Cc1cc(NC(=O)c2cc(-c3ccco3)on2)nn1Cc1ccc(Cl)cc1,-1,-3,-1,-10,15*,0
Cc1ccccc1S(=O)(=O)N1CCCc2nc(-c3ccc(F)cc3)ccc21,.,.,.,-4,.,.
O=C(N[C@H](Cc1ccccc1)C(=O)NCc1cccc2ccccc12)[C@H]1O[C@@H](n2ccc(=O)[nH]c2=O)[C@H](O)[C@@H]1O,.,.,.,-3,.,.
COc1ccc(Cl)cc1NC(=O)c1ocnc1C,0,-3,0,-6,18*,-2
CCc1ccc(CN(C)C(=O)c2cc(COc3cccc4cnccc34)on2)cc1,1,-2,-1,-6,-2,-2
Cc1ccc2cccc(OCc3cccc([N+](=O)[O-])c3)c2n1,-3,61*,-1,-19,-4,.
NC(=O)NC(CC(=O)NNC(=O)c1cccs1)c1ccc(Cl)cc1 (centres undefined),1,31*,-7,-6,3,1
O=C(c1cc(C2CC2)on1)N1CCCC(N2CCN(c3ccc(F)cc3)CC2)C1 (centres undefined),0,-3,1,-7,13*,-3
COC(=O)c1ccc(CN2CCN(CCC(C)C)C(CCO)C2)cc1 (centres undefined),-1,-2,-5,-20,-1,-1
Cc1ccc(C2CC(c3cccs3)=NN2C(=O)c2ccco2)o1 (centres undefined),-1,-1,1,2,20*,-4
COC(=O)C1=C(C)N(Cc2cccc(C(F)(F)F)c2)C(=NCc2cc(OC)c(OC)c(OC)c2)NC1c1cccc(F)c1 (centres undefined),.,.,.,-4,.,.
COC(=O)c1ccc(CN2C(=O)c3ccccc3C2=O)cc1,-1,3,2,-21,0,-1
COc1ccc(N=C(c2ccccc2)c2c(C)[nH]n(-c3ccccc3)c2=O)c(OC)c1,1,36*,4,-31,5,-1
SMILES,LANA DNA inh,CAL PDZ FP-1,Keap1-Nrf2 PPI,CaV13 FRET inh,LANA-H2B inh,CAL PDZ FP-2
Cc1cc(NC(=O)CSc2nc(CCC3CCCC3)nc3ccccc23)no1,0,-2,2,-6,1,-3
CN1CCN(C(=O)c2cnc(Cc3c[nH]c4ccccc34)c(I)c2)CC1,.,.,.,-7,.,.
CC(=O)c1cccc(NC(=O)c2cccc3ccccc23)c1,-2,52*,1,-16,3,-1
O=C(NCC1(c2ccccc2)CCCC1)C(=O)NCC1(c2ccccc2)CCCC1,0,-5,-2,-5,.,0
Nc1c2c(nc3ccccc13)CCCC2,-5,0,-2,-4,-1,-1
COc1ccc(NC(=O)Oc2cc(C)ccc2C(C)C)cc1,-1,89*,4,-15,-1,-1
CC(=O)Nc1ccc(S(=O)(=O)NC2=C(N3CCN(Cc4ccccc4)CC3)C(=O)c3ccccc3C2=O)cc1,1,-2,0,-6,+,1
Cc1ccc(S(=O)(=O)c2cc3ccccc3nc2N)cc1,2,40*,-2,0,1,13
COC(=O)c1cc2c(c3c4cc(OC)ccc4n(S(C)(=O)=O)c13)C(=O)N(C)C2,.,.,.,-8,.,.
COc1cc(Cl)ccc1OCc1cc(C(=O)NC2CCc3ccccc32)no1 (centres undefined),2,-3,-4,.,29*,-1
O=C(NCC1CCCN(Cc2cccc(F)c2)C1)c1cccc2ccccc12 (centres undefined),0,68*,-4,-1,-6,0
Cc1c(C(=O)O)sc2nc3n(c(=O)c12)CCC(C)CC3 (centres undefined),-5,0,3,-9,20*,1
CC12CN3CC(C)(CN(C1)C3c1ccc3ccccc3c1O)C2=O (centres undefined),1,93*,0,.,1,.
COC(=O)C1=C(C)N(Cc2ccc(C(F)(F)F)cc2)C(=NCc2ccccc2)NC1c1ccc(C(F)(F)F)cc1 (centres undefined),.,.,.,-6,.,.
C#CC1(O)CCC2C3CCC4=Cc5oncc5CC4(C)C3CCC21C (centres undefined),.,.,.,-7,.,.
Cc1cc(C)c(NC(=O)CS)c(Cl)c1,0,3,0,-7,18*,0
O=C(NCC1COc2ccccc2O1)c1cccc(S(=O)(=O)N2CCOCC2)c1 (centres undefined),2,.,3,-2,26*,1
CCN(CCn1cccn1)C(=O)c1cc(COc2cc(C)ccc2C)on1,0,-6,2,-2,37*,-2
C[C@@H]1CN([C@H](C)CO)C(=O)CCCn2nncc2CO[C@@H]1CN(C)C(=O)Nc1ccccc1,.,.,.,-6,.,.
COC(=O)[C@]12C[C@H](CC(=O)NCc3ccc(OC)c(OC)c3)C(=O)N(Cc3ccccc3)C1=C[C@H](C(C)(C)C)O[C@@H]2C,.,.,.,-9,.,.
Cc1ccc(NC(=O)COc2ccccc2C(=O)NCCc2ccccc2)cc1,1,72*,2,-1,0,3

# Assay outcomes: PubChem BioAssay, Broad Institute
